Only some compounds are listed: those with a hit (about 2.3% of all), similar ones and a draw of the others.
MCL1-BIM inh: MCL1-BIM-BH3 interaction inhibition (human); Q07820; inhibition, % at 10.9 µM; AID 2057; 320,000 tested, 0.68% active; GST-MCL1 / FITC-Bim-BH3 fluorescence polarization;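 active = inhibition above the mean inhibition of all tested compounds plus 3 SD, set per campaign, cut at about 40% in these data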;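 note: 0% = DMSO wells and 100% = unlabeled Bim-BH3 peptide control; higher means more loss of mP so more displacement of Bim peptide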
Target sequence (Q07820 whole entry, looked up): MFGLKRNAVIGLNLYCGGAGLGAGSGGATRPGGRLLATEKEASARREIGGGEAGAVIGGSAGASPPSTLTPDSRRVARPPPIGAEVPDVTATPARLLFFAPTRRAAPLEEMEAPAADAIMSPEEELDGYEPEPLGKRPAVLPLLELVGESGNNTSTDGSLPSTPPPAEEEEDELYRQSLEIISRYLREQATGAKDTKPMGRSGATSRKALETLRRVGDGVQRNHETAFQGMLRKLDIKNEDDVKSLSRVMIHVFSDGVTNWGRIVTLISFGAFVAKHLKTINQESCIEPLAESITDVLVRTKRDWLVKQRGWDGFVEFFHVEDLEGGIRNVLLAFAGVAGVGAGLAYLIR
Mcl1-Noxa inh: Mcl-1/Noxa interaction inhibition; TR-FRET Mcl-1/Noxa peptide binding, 2 h; inhibition, % at 21.7 µM; 220,000 tested, 1.5% active; AID 1022;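 active = compounds that cut the protein-peptide binding signal by more than 50% relative to plate controls in a single-dose test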;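 note: His-tagged Mcl-1 with rhodamine Noxa BH3 peptide and terbium anti-His antibody; 0% = Mcl-1 plus Noxa peptide wells and 100% = peptide-only wells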
Mcl1 Bid PPI: disrupts binding of human Mcl-1 to Bid peptide; Q07820; TR-FRET Mcl-1/Bid-Dy647 peptide binding, 1536-well; inhibition, % at 21.7 µM; 220,000 tested, 0.97% active; AID 1021;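 active = compounds that cut the binding signal by more than half at the single screening dose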;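 note: His-tagged Mcl-1 with europium anti-His antibody binding Bid BH3 peptide; 0% = Mcl-1 plus peptide wells and 100% = peptide-only wells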
T cell HTS: T cell immune modulation candidate | response (vesicle binding), % at 7 µM | 330,000 tested, 0.068% active | 2C CD8+ T cell-vesicle binding, flow cytometry; hits give low values;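 active = response, share of CD8 T cells binding vesicles, and their 90th percentile fluorescence all below set limits, cut at about 80% in these data, passing the limit was not always enough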;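 note: values below 100% mean blocked vesicle binding to the CD8+ T cells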
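Material: 2C TCR transgenic mouse naive CD8+ T cells, MACS-purified. Also added: QL9-charged Drosophila Ld/ICAM-1/B7-1 vesicles. Timing: binding 1.5 h at 37 °C. Measured by: high-throughput flow cytometry with anti-B7-1 and anti-CD8 staining. Read-out: percent CD8+ FL2 mean versus row control. Controls: Unloaded micro-vesicles (low), QL9 vesicles with 0.7% DMSO (high).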
Mcl-1 Bim block: inhibitors of Bim-Mcl-1 interaction, human; Q07820; Bead-based flow cytometry, Bim peptide-Mcl-1 binding; inhibition, % at 10 µM; 190,000 tested, 0.1% active; AID 1009; in the data active = inhibition above about 40%;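 note: 0% = no compound tracer wells and 100% = peptide blocker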
Pemphigus Ab inh: human desmoglein-3 autoantibody binding inhibition | binding (percent of control), % at 10 µM | DSG3-coupled beads, scFv-anti-DSG3-GFP binding, flow cytometry; hits give low values | 310,000 tested, 0.48% active | AID 588358;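 active = binding more than 3 SD below its plate's average and above zero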;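 note: hits lower antibody fragment binding to DSG3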
The depositor's hits bear a star; i = inactive; u = inconclusive; x = no result shown; ! = not confirmed by another sample.

SMILES	MCL1-BIM inh	Mcl1-Noxa inh	Mcl1 Bid PPI	T cell HTS	Mcl-1 Bim block	Pemphigus Ab inh
CCCCc1c(O)nc(SCC(=O)Nc2ccc(OC)cc2)n(-c2ccc(C)c(C)c2)c1=O	x	x	x	x	x	107
Cc1c(C)c2ccc(OCC(=O)NCCN3CCOCC3)c(C)c2oc1=O	1	x	x	i	x	x
CC(=O)Nc1ccc(/C=C/c2nc(-c3ccccc3O)n[nH]2)cc1	9	x	x	306	x	95
CCCCOc1ccc(/C=N/NC(=S)Nc2cc(C)ccc2C)cc1	6	20	-9	0	-4	98
Cc1c(OCC(F)(F)F)ccnc1CS(=O)c1nc2ccccc2[nH]1 (stereo not given)	33	70*!	5	238	-10	112
CCOC(=O)c1cc(-c2ccccc2)n(CC(=O)N2CCCC2)c1C	2	7	94*	246	-1	98
Oc1ccc(/C=N/NC(=S)Nc2cccnc2)c(O)c1	17	-5	-87	245	-9	x
COc1ccc(C(=O)Nc2nc3c(s2)Cc2cc(OC)ccc2-3)cc1	11	86*	55*	174	0	105
COc1ccc2[nH]c(=O)c(CN(C3CCCCC3)C(c3nnnn3Cc3ccco3)C(C)C)cc2c1 (stereo not given)	-34	57*	-17	150	-10	107
Cc1ccc(CNC(=O)c2ccc(-n3cccc3)cc2)cc1	x	81*	-61	x	3	76
O=C(Nc1cccc([N+](=O)[O-])c1)c1ccc(CSc2ccccc2)cc1	4	9	-14	596	5	80*
Cc1ccc(Cl)cc1Nc1nc(-c2sc(NC(=O)c3cccc(Cl)c3)nc2C)cs1	-11	40	61*	282	-3	x
COc1ccc(NC(=O)CSc2nnnn2C2CCCC2)cc1S(=O)(=O)N1CCOCC1	x	x	x	x	x	96
CCCCCCCCOC(=O)CCc1c(C)[nH]c(=S)[nH]c1=O	15	-4	-107	505	-4	11*
O=C1c2ccccc2C(=O)c2c1cccc2N1CCCC1	21	17	-60	287	-2	99
CCOC1=C/C(=C/c2c(N)n3nc(-c4ccccc4)sc3nc2=O)C=CC1=O	x	89*	-33	x	-1	102
O=C(N/N=C/c1ccc2ncccc2c1)c1cc(-c2cccs2)nc2ccccc12	-1	13	-53	143	x	70*
Cc1cccc(C)c1-n1cccc1/C=C1\SC(=S)N(c2cccc(C(=O)O)c2)C1=O	1	51*	52*	301	16	95
CC1=C(C#N)C(=O)NC(=O)/C1=C\c1ccc(-c2ccc(C)cc2[N+](=O)[O-])o1	x	95*	75*	x	0	98
O=[N+]([O-])c1ccc(O)c(C=Nc2ccc3c(c2)OCO3)c1	-4	-4	-9	241	x	88
C=CCn1c(SCC(=O)Nc2ccc(N3CCOCC3)cc2)nnc1-c1ccncc1	-3	x	x	283	x	x
N#C/C=C1/NC(=O)c2ccccc2S1	7	10	65*	346	-8	108
CCN(C(=O)COC(=O)c1cc(-c2ccc(C)o2)nc2ccccc12)C1CCS(=O)(=O)C1 (stereo not given)	33	68*	21	265	-1	101
O=c1c2cc(Br)cc(Br)c2oc2nc3n(c(=O)c12)CCCS3	13	16	8	399	1	x
O=C1C2CC=CCC2C(=O)N1c1nccs1 (stereo not given)	x	x	x	x	x	104
SMILES	MCL1-BIM inh	Mcl1-Noxa inh	Mcl1 Bid PPI	T cell HTS	Mcl-1 Bim block	Pemphigus Ab inh
CC(=O)Nc1sc(N/N=C\c2ccco2)nc1-c1cccs1	-22	74*	-74	170	-5	111
Cc1ccc(C)c(OCC(=O)N(Cc2ccccc2)c2c(N)n(Cc3ccccc3)c(=O)[nH]c2=O)c1	x	x	x	x	x	138
CC1(C)CN(c2ccsc2C(=O)O)C1=O	-5	14	3	213	-3	56*
O=C(N/N=C/c1cccnc1)c1cccc(S(=O)(=O)Nc2cccc(Cl)c2)c1	6	-6	-4	541	0	x
CC(C)CNC(=O)C1Nc2ccc(C(F)(F)F)cc2C2C=CCC12 (stereo not given)	4	x	x	444	x	97
O=C(Nc1ccccc1[N+](=O)[O-])C1=C(O)CCn2c1nc1ccccc12	17	72*	24	374	6	98
COc1ccc(OC)c(NC(=S)N(CCc2c(C)[nH]c3ccc(C)cc23)Cc2cccs2)c1	4	13	85*	290	0	100
COC(=O)[C@H]1[C@H]2C[C@@H]3c4[nH]c5cc(OC)ccc5c4CCN3C[C@H]2C[C@@H](OC(=O)c2cc(OC)c(OC)c(OC)c2)[C@@H]1OC	-7	x	x	459	x	112
O=C(CSc1nnc2scc(-c3ccccc3)n12)N1CCN(Cc2ccccc2)CC1	2	28	95*	x	-1	99
CN(C)S(=O)(=O)c1ccc2c(c1)C(=NO)c1cc(S(=O)(=O)N(C)C)ccc1-2	10	x	x	86	x	76*
CCC(C)[C@H](NC(=O)Nc1ccccc1F)C(=O)O (stereo not given in full)	8	11	85*	467	x	96
O=C(NCc1ccncc1)C1CCC(=O)N(CCc2ccc(Cl)cc2)C1 (stereo not given)	-1	x	x	415	x	102
O=C(NCc1cccs1)Nc1cccs1	12	0	-31	178	0	107
COc1cc(C=C(c2nc3ccccc3s2)c2nc3ccccc3s2)ccc1O	43*	24	-4	200	-1	102
Cc1nn(-c2ccccc2)nc1-c1nnc(-c2ccc(C(F)(F)F)cc2)o1	-2	-3	-5	491	x	76*
Cc1nc2cc(-c3ccsc3-n3c(C)ccc3C)[nH]n2c(=O)c1Cl	16	61*	-37	326	1	99
Cc1ccc(CNn2cn[nH]c2=S)cc1	-13	x	x	224	x	100
N#C/C(=C\C1=C(N2CCOCC2)C(=C\c2ccc(Cl)cc2)/CC1)C(=O)Nc1ccccc1F	-6	45	62*	566	2	x
C=CC(C)(C)c1c(O)c(CC=C(C)C)c(O)c2c(=O)c3ccc(O)c(O)c3oc12	2	x	x	32*	x	93
Cc1nc2nc(C)c(NS(=O)(=O)c3ccc(C4CCCCC4)cc3)c(=O)n2[nH]1	-1	x	x	194	x	u
CCOC(=O)C1=C(N)n2c(s/c(=C\c3ccncc3)c2=O)=C(C(=O)OCC)C1c1ccncc1 (stereo not given)	4	19	31	208	0	102
